ChEMBL document CHEMBL1926556, “Synthesis and biological activities of 2-[(heteroaryl)methyl]imidazolines” (Bioorg Med Chem, 2012)
Active and inactive are the calls of the source. The rule behind the calls is not given here.

Columns and labels:
Rattus norvegicus [1] = experiment: Antihypertensive activity in Wistar rat assessed as inhibition of methoxamine-induced change in blood pressure at 0.1 mg/kg, iv administered 10 mins after 20 ug/kg/min methoxamine challenge; type: functional, organism-based; parameters: dose 0.1 mg/kg
Summary of the method: (§1)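 Male Wistar rats (200–290 g) anaesthetized with i.p. thiopental 70 mg/kg, maintained by thiopental infusion, 36–37 °C. Carotid catheter for BP/HR, jugular line for infusion. Methoxamine i.v. infusion 10 or 20 µg/kg/min began 10 min before 0.1 mg/kg i.v. bolus. Readout is ΔMAP or ΔHR from time 0. Five to seven rats per group; repeated-measures ANOVA.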

Rattus norvegicus [2] = experiment: Antihypertensive activity in Wistar rat assessed as inhibition of methoxamine-induced change in heart rate at 0.1 mg/kg, iv administered 10 mins after 20 ug/kg/min methoxamine challenge; type: functional, organism-based; parameters: dose 0.1 mg/kg; summary of the method: as §1
Rattus norvegicus [3] = experiment: Toxicity in Sprague-Dawley rat assessed as still state at 10 to 2000 ug/kg, ip measured after 30 mins; type: organism-based; conditions: in vivo, 0.5 h
Summary of the method: (§2)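 Male Sprague–Dawley rats (250–270 g) were handled by the experimenter one day before testing. Compound was dissolved in sterile saline and given i.p. If no loss of righting reflex occurred after 5 min, the dose was repeated, up to 2000 µg/kg cumulative. Animals were watched for righting reflex, locomotion, motor coordination and behaviour. Righting reflex was scored at 30 min.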

Rattus norvegicus [4] = experiment: Antihypertensive activity in Wistar rat assessed as inhibition of methoxamine-induced change in heart rate at 0.1 mg/kg, iv administered 10 mins after 10 ug/kg/min methoxamine challenge; type: functional, organism-based; parameters: dose 0.1 mg/kg; summary of the method: as §1
Rattus norvegicus [5] = experiment: Antihypertensive activity in Wistar rat assessed as inhibition of methoxamine-induced change in blood pressure at 0.1 mg/kg, iv administered 10 mins after methoxamine challenge; type: functional; summary of the method: as §1
Rattus norvegicus [6] = experiment: Toxicity in Sprague-Dawley rat assessed as reduced motor co-ordination at 10 to 2000 ug/kg, ip measured within 5 to 8 mins; type: organism-based; conditions: in vivo; summary of the method: as §2
Rattus norvegicus [7] = experiment: Anxiolytic activity in Sprague-Dawley rat assessed as loss of righting reflex at 500 ug/kg, ip measured after 30 mins; type: functional, organism-based; summary of the method: as §2
Rattus norvegicus [8] = experiment: Toxicity in Sprague-Dawley rat assessed as increase in body temperature at 10 to 2000 ug/kg, ip measured after 30 mins; type: organism-based; conditions: in vivo, 0.5 h

Cl.Clc1cccc2cnn(CC3=NCCN3)c12
Activity (Rattus norvegicus [1]): inactive
Activity (Rattus norvegicus [2]): inactive
Activity (Rattus norvegicus [3]): Non-toxic
Activity (Rattus norvegicus [4]): inactive
Activity (Rattus norvegicus [5]): -47.7 mmHg
Activity (Rattus norvegicus [6]): Toxic
Activity (Rattus norvegicus [7]): inactive
Activity (Rattus norvegicus [8]): Toxic
